# Entries after “also recorded” stand apart in the source; their conditions may differ. Like-named read-outs stand apart in the source and are kept apart here. Marks after values point to notes of the source that are not given here.
# Legend:
# [1] = rats; cited from earlier work
# MiaPaCa2 xenograft = conditions: QD; cited from earlier work
# [2] = cited from earlier work
# [3] = liquid dispersion vs. tablet; with/without a high-calorie meal; cited from earlier work
# [4] = test system: advanced or metastatic non-hematologic malignancies; conditions: FIH study; cited from earlier work
# [5] = dogs; cited from earlier work
# [6] = Phase I dose-finding study: safety, DLT and MTD; format: in vivo, human
# Outline: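 Open-label 3 + 3 dose escalation in cohorts of three to six patients. Oral dosing was once daily, continuous, in 28-day cycles, starting at 50 mg, with 100 and 200 mg planned. DLT was assessed during cycle 1. MTD was the highest level with DLT in none or one of six patients, followed by an expansion cohort at that dose. AEs were graded by CTCAE v4.03 in all patients receiving ≥1 dose.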
# [7] = test system: advanced or metastatic solid tumors; assay: Investigator-assessed anti-tumor activity, RECIST version 1.1; format: in vivo, human
# Outline: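 Open-label phase I study in Japanese and Taiwanese patients (ECOG 0–1) given oral drug once daily, continuously, in 28-day cycles at 50, 100 or 200 mg. CT/MRI at screening, at end of cycle 2, then every two cycles until treatment ended. Objective response was CR or PR; disease control was CR, PR or SD. Evaluable patients had baseline plus ≥1 post-baseline assessment. Analysis was descriptive on patients receiving ≥1 dose.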
# [8] = Plasma and urine pharmacokinetics in cycle 1; format: in vivo, human
# advanced solid tumors = conditions: mixed populations of patients with advanced solid tumors; cited from earlier work
# [9] = at lesser frequency than BI 853520; cited from earlier work
# [10] = 200 mg QD, N = 10, geometric mean
smiles,measurement,setting,value
COc1cc(C(=O)NC2CCN(C)CC2)c(F)cc1Nc1ncc(C(F)(F)F)c(Oc2cccc3c2C(=O)N(C)C3)n1 [BI 853520],principal toxicological target organs,[1],gastrointestinal tract and liver
same,active dose,MiaPaCa2 xenograft,12.5 mg/kg
same,DLTs or DRAEs of grade ≥ 2,[2]; 50 mg QD or 100 mg QD,neither 50 mg QD or 100 mg QD had resulted in dose-limiting toxicities
same,maximum tolerated dose (MTD),"[2]; QD continuous dosing, predominantly (92%) Caucasian population",200 mg
same,patients with grade 3 proteinuria,[2]; dose expansion phase of the FIH study,21%
same,impact of formulation and food on pharmacokinetics,[3],neither formulation (liquid dispersion vs. tablet) nor administration with/without a high-calorie meal have notable impact
same,disease control rate,[4],27%
same,median duration of disease control,[4],3.3 months
same,radiographic objective responses,[4],no radiographic objective responses were reported
same,principal toxicological target organs,[5],gastrointestinal tract and liver
same,evaluable patients treated at the MTD who experienced DLT,[6]; 200 mg QD,two of 15
same,drug-related serious AEs,[6]; 21 treated patients,None of the SAEs was considered drug-related
same,patients who discontinued treatment due to AEs,[6]; 21 treated patients,19%
same,patients with drug-related adverse events,[6]; 21 treated patients,90%
same,patients with drug-related diarrhea,[6]; 21 treated patients,38%
same,patients with drug-related nausea,[6]; 21 treated patients,29%
same,patients with drug-related proteinuria,[6]; 21 treated patients,48%
same,patients with drug-related vomiting,[6]; 21 treated patients,19%
same,patients with serious AEs (SAEs),[6]; 21 treated patients,24%
same,dose-limiting toxicities during cycle 1,"[6]; 50, 100, or 200 mg cohorts",no dose-limiting toxicities were observed; also recorded: no DLTs were observed
same,Any drug-related AE,"[6]; N = 21, all dose cohorts",19 (90) N (%)
same,Drug-related AE: AST increased,"[6]; N = 21, all dose cohorts",1 (5) N (%)
same,Drug-related AE: Abdominal pain upper,"[6]; N = 21, all dose cohorts",1 (5) N (%)
same,Drug-related AE: Anemia,"[6]; N = 21, all dose cohorts",1 (5) N (%)
same,Drug-related AE: Back pain,"[6]; N = 21, all dose cohorts",1 (5) N (%)
same,Drug-related AE: Blood bilirubin increased,"[6]; N = 21, all dose cohorts",1 (5) N (%)
same,Drug-related AE: Blood creatinine increased,"[6]; N = 21, all dose cohorts",1 (5) N (%)
same,Drug-related AE: Decreased appetite,"[6]; N = 21, all dose cohorts",2 (10) N (%)
same,Drug-related AE: Dehydration,"[6]; N = 21, all dose cohorts",1 (5) N (%)
same,Drug-related AE: Diarrhea,"[6]; N = 21, all dose cohorts",8 (38) N (%)
same,Drug-related AE: Dupuytren’s contracture,"[6]; N = 21, all dose cohorts",2 (10) N (%)
same,Drug-related AE: Erectile dysfunction,"[6]; N = 21, all dose cohorts",1 (5) N (%)
same,Drug-related AE: Fatigue,"[6]; N = 21, all dose cohorts",1 (5) N (%)
same,Drug-related AE: Inguinal hernia,"[6]; N = 21, all dose cohorts",1 (5) N (%)
same,Drug-related AE: Nausea,"[6]; N = 21, all dose cohorts",6 (29) N (%)
same,Drug-related AE: Proteinuria,"[6]; N = 21, all dose cohorts",10 (48) N (%)
same,"Drug-related AE: Rash, maculo-papular","[6]; N = 21, all dose cohorts",2 (10) N (%)
same,Drug-related AE: Vomiting,"[6]; N = 21, all dose cohorts",4 (19) N (%)
same,maximum tolerated dose (MTD),"[6]; QD continuous daily dosing, 28-day cycles, Japanese and Taiwanese patients",200 mg
same,DLTs reported overall during the study,"[6]; all treated patients, all cycles",three of 21
same,confirmed objective response rate,[7]; 21 treated patients,5%
same,disease control rate,[7]; 21 treated patients,29%
same,patients with progressive disease,[7]; 21 treated patients,57%
same,Best confirmed response: Complete response,[7]; N = 21,0 N (%)
same,Best confirmed response: Progressive disease,[7]; N = 21,12 (57) N (%)
same,Best confirmed response: Stable disease,[7]; N = 21,5 (24)^d N (%)
same,Best confirmed response: Objective response,"[7]; N = 21, complete response or partial response",1 (5) N (%)
same,Best confirmed response: Disease control,"[7]; N = 21, complete response, partial response, or stable disease",6 (29) N (%)
same,Best confirmed response: Partial response,"[7]; N = 21, patient with gastric cancer (100 mg cohort)",1 (5)^c N (%)
same,median duration of disease control,[7]; six patients with confirmed disease control,3.7 months
same,cumulative fraction excreted in urine,[8]; 200 mg QD cohort,less than 9%
same,"RA,AUC (accumulation ratio, AUC at steady state / single dose)",[8]; [10],2.15
same,"RA,Cmax (accumulation ratio, Cmax at steady state / single dose)",[8]; [10],1.62
same,trough plasma concentrations,"[8]; cycle 1, repeated QD dosing",stable from day 8 to day 28
same,AUC(0-inf),"[8]; human, plasma, oral, 200 mg, AUC0−∞, single dose, 200 mg QD cohort, N = 15, geometric mean",26.3 µM·h
same,AUC,"[8]; human, plasma, oral, 200 mg, AUCτ,1, single dose, 200 mg QD cohort, N = 15, geometric mean",15.3 µM·h
same,Cmax,"[8]; human, plasma, oral, 200 mg, Cmax, single dose, 200 mg QD cohort, N = 15, geometric mean",1570 nM
same,Vd/F,"[8]; human, plasma, oral, 200 mg, Vz/F, single dose, 200 mg QD cohort, N = 15, geometric mean",391 L
same,Tmax,"[8]; human, plasma, oral, 200 mg, tmax, single dose, 200 mg QD cohort, N = 15, median",2 h
same,half-life,"[8]; human, plasma, oral, 200 mg, t½, single dose, 200 mg QD cohort, N = 15, geometric mean",20.9 h
same,"tmax,ss","[8]; multiple dose, steady state day 28, 200 mg QD, N = 10, median",2.94 h
same,"CL/F,ss","[8]; multiple dose, steady state, 200 mg QD, N = 10, geometric mean",155 mL/min
same,"fe0−24,ss","[8]; multiple dose, steady state, 200 mg QD, urine, N = 10, geometric mean",8.86%
same,CL/F,"[8]; single dose, 200 mg QD cohort, N = 15, geometric mean",216 mL/min
same,fe0–24,"[8]; single dose, 200 mg QD cohort, urine, data for 13 patients, geometric mean",5.60^b %
CNC(=O)c1ccc(Nc2ncc(C(F)(F)F)c(NCc3nccnc3N(C)S(C)(=O)=O)n2)cc1 [VS-6063],anti-tumor activity in phase I,advanced solid tumors,evidence of disease stabilization
CONC(=O)c1ccccc1Nc1cc(Nc2cc(C)nn2C(C)C)ncc1Cl [GSK2256098],proteinuria,[9],Proteinuria has been reported
same,anti-tumor activity in phase I,advanced solid tumors,evidence of disease stabilization
CN(c1ncccc1CNc1nc(Nc2ccc3c(c2)CC(=O)N3)ncc1C(F)(F)F)S(C)(=O)=O [PF-00562271],proteinuria,[9],Proteinuria has been reported
same,anti-tumor activity in phase I,advanced solid tumors,evidence of disease stabilization
